The source made the active and inactive calls. No cut-off for these calls is given here.

Here are results for 3 molecules from ChEMBL document CHEMBL4725498, “Synthesis and Biological Evaluations of Electrophilic Steroids Inspired by the Taccalonolides” (ACS Med Chem Lett, 2020).

Series [1] has as its system SK-OV-3. Nature of the series: Antiproliferative activity against human SKOV3 cells assessed as reduction in cell growth at 0.01 to 10 uM incubated for 48 hrs by SRB assay. It counts as functional, cell-based. The conditions noted are these: dose microM 0.01-10, time 48.0 hrs. (In general: In SRB staining, fixed cells bind dye roughly in proportion to their protein.)

A further series has as its system OVCAR-5. Nature of the series: Antiproliferative activity against human OVCAR-5 cells assessed as reduction in cell growth at 0.01 to 10 uM incubated for 48 hrs by SRB assay. It counts as functional, cell-based. The conditions noted are these: dose microM 0.01-10, time 48.0 hrs.
A short description of series [2]: Selectivity ratio of antiproliferative activity against human SKOV3-M6/6 cells transfected with MDR1 to antiproliferative activity against human SKOV3 cells measured after 48 hrs by sulforhodamine B assay. The format is functional.
Series [3] addresses T1, Tubulin (Homo sapiens) (UniProt P68371+Q9H4B7+P0DPH7+P68366+Q13509+Q71U36+P04350+Q3ZCM7+P07437+P68363+Q9BQE3+Q6PEY2+Q13885+Q9BVA1+Q9BUF5). Nature of the series: Induction of microtubule stabilization in human BT-549 cells assessed as bundling of microtubule network at 1 microM incubated for 6 hrs by indirect immunofluorescence assay. It counts as cell-based. A digest of the protocol:
(§1)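 BT-549 cells were treated for 6 h with compound or DMSO vehicle. Microtubules were then visualised by immunofluorescence with a β-tubulin antibody, scoring microtubule loss or bundling.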

The test system of the next series is ES2. Nature of the series: Antiproliferative activity against human ES-2 cells assessed as reduction in cell growth at 0.01 to 10 uM incubated for 48 hrs by SRB assay. The conditions noted are these: dose microM 0.01-10, time 48.0 hrs. It counts as functional, cell-based.
The subject of series [4] is SK-OV-3. Nature of the series: Antiproliferative activity against human SKOV3-M6/6 cells assessed as reduction in cell growth at 0.01 to 10 uM incubated for 48 hrs by SRB assay. The conditions noted are these: dose microM 0.01-10, time 48.0 hrs. The format is functional, cell-based.
Series [5] deals with HeLa. Nature of the series: Cytotoxicity against human HeLa cells assessed as reduction in cell viability measured after 48 hrs by sulforhodamine B assay. The format is functional. The conditions noted are these: read-out: LC50 (the source's name). A digest of the protocol: (§2)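 HeLa cells exposed to compound for 48 h, then growth measured by sulforhodamine B (SRB) staining. GI50 (50% growth inhibition), TGI (total growth inhibition) and LC50 (50% cytotoxicity) were read from concentration–response data. Values are average ± SEM, n = 3–5.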

The test system of another series is MDA-MB-231. Kind of series: Cytotoxicity against human MDA-MB-231 cells assessed as reduction in cell viability measured after 48 hrs by sulforhodamine B assay. The format is functional. An outline of the steps:
(§3)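 Breast lines were tested in a 48 h SRB assay: four molecularly diverse triple-negative lines plus nontumorigenic MCF 10A, with MCF 10A tested up to 50 μM. LC50 values came from concentration–response curves. Complete cytotoxicity was taken as the concentration giving full cell kill after 48 h incubation.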

Series [6] is filed under the species Sus scrofa. Nature of the series: Inhibition of porcine brain tubulin polymerization assessed as reduction in rate and extent of tubulin polymerization at 5 to 10 uM by turbidimetric assay. The conditions noted are these: dose microM 5-10. An outline of the steps: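 Purified porcine brain tubulin (20 μM) was incubated with a range of compound concentrations. Polymerization was monitored turbidimetrically after shift to 37 °C.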

Series [7] concerns BT-549. Kind of series: Cytotoxicity against human BT-549 cells assessed as concentration required for complete reduction in cell viability incubated for 48 hrs by sulforhodamine B assay. The format is functional. A digest of the protocol: as §3
The next series has as its system HCC1937. Nature of the series: Cytotoxicity against human HCC1937 cells assessed as reduction in cell viability measured after 48 hrs by sulforhodamine B assay. The format is functional. The conditions noted are these: read-out: LC50 (the source's name). A digest of the protocol:
as §3

For series [8], the species on record is Sus scrofa. Kind of series: Inhibition of porcine brain tubulin polymerization assessed as reduction in rate and extent of tubulin polymerization at 20 uM by turbidimetric assay. An outline of the steps: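 Purified porcine brain tubulin (20 μM) was incubated with 20 μM compound or DMSO vehicle. Polymerization was monitored turbidimetrically after shift to 37 °C.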

Series [9] relates to BT-549. Kind of series: Cytotoxicity against human BT-549 cells assessed as reduction in cell viability measured after 48 hrs by sulforhodamine B assay. It counts as functional. The conditions noted are these: read-out: LC50 (the source's name). An outline of the steps: as §3
The subject of series [10] is HeLa. Kind of series: Antiproliferative activity against human HeLa cells assessed as growth inhibition measured after 48 hrs by sulforhodamine B assay. It counts as functional. An outline of the steps: as §2
Series [11] deals with T1, Tubulin (Homo sapiens). Nature of the series: Induction of microtubule destabilization in human BT-549 cells assessed as loss of microtubule network at 100 nM incubated for 6 hrs by indirect immunofluorescence assay. The format is cell-based. A digest of the protocol: as §1
Series [12] concerns HeLa. Kind of series: Antiproliferative activity against human HeLa cells assessed as reduction in cell viability incubated for 8 hrs by sulforhodamine B assay. The conditions noted are these: read-out: LC50 (the source's name). The format is functional.
In the next series the test system is MCF-10A. Nature of the series: Cytotoxicity against human MCF10A cells assessed as reduction in cell viability measured after 48 hrs by sulforhodamine B assay. The format is cell-based. An outline of the steps: as §3
For series [13], the system named is HeLa. Kind of series: Inhibition of colony formation in human HeLa cells at 1.4 uM treated for 8 hrs followed by compound washout and measured after 11 days by crystal violet staining based assay. It counts as functional. A digest of the protocol: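 HeLa cells were treated for 8 h with 1.4 μM compound or EtOH vehicle, then the drug was washed out. Colonies were scored 11 days after removal. Groups were compared with vehicle by 1-way ANOVA with Dunnett's post hoc test.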

For series [14], the system named is HeLa. Kind of series: Antiproliferative activity against human HeLa cells assessed as reduction in cell growth incubated for 8 hrs by trypan blue exclusion assay. It counts as functional, cell-based. An outline of the steps:
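HeLa viability was followed during the first 8 h of treatment by trypan blue exclusion.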

The next series relates to MDA-MB-453. Kind of series: Cytotoxicity against human MDA-MB-453 cells assessed as reduction in cell viability measured after 48 hrs by sulforhodamine B assay. The format is functional. An outline of the steps:
as §3

Series [15] in a line: Selectivity index, ratio of LC50 for human HeLa cells to LC50 for human HCC1937 cells measured after 48 hrs by sulforhodamine B assay. It counts as functional.

`CC(=O)O[C@H]1C(=O)[C@@]2(C)[C@H]([C@H](OC(=O)c3ccccc3)[C@]3(O)C[C@H](OC(=O)[C@H](O)[C@@H](NC(=O)c4ccccc4)c4ccccc4)C(C)=C1C3(C)C)[C@]1(OC(C)=O)CO[C@@H]1C[C@@H]2O` [PACLITAXEL]: the result in the series with SK-OV-3 [1], in the series with OVCAR-5, at Tubulin (Homo sapiens) [3], in the series on ES2 and in the series on SK-OV-3 [4] was Active. In addition, the Ratio in series [2] is reported as 25.
One may read the inhibition as the percentage by which the read-out fell short of the control. A word on the GI50: it is the concentration that inhibits growth by half. What is called TGI is the concentration at which net growth stops. For the molecule `C[C@]12CC=CC[C@@H]1CC[C@@H]1[C@@H]2CC[C@]2(C)C(=O)C=C[C@@H]12`, the CC50 in the series on HeLa [5] is 1070 nM; in the series with MDA-MB-231 (read-out: LC50 (the source's name)), 1920 nM; in the series with HCC1937 it was 1390 nM; with BT-549 [9], 610 nM. For the same molecule, the inhibition entry in the series listed under Sus scrofa [6] is “Dose-dependent effect”. For the same molecule, the CC100 with BT-549 [7] came out at 1 µM. Besides, the outcome on Tubulin (Homo sapiens) [3] and on Tubulin (Homo sapiens) [11] was inactive. In addition, the inhibition result in the series filed under Sus scrofa [8] is “Active”. Further, in the series with HeLa [10], the 50% growth inhibitory concentration (GI50) worked out at 470 nM. Also, the TGI with HeLa [10] was 720 nM.
The LC50 is the concentration that kills 50% of the test population. As to `C[C@]12C[C@H]3O[C@H]3C[C@@H]1CC[C@H]1[C@@H]3[C@@H]4O[C@@H]4C(=O)[C@@]3(C)CC[C@@H]12`, the result in the series on SK-OV-3 [1], in the series with OVCAR-5, in the series with ES2 and with SK-OV-3 [4] was Active. Moreover, the CC50 in the series with HeLa [5] was determined as 1090 nM; in the series with HeLa [12] it was 1400 nM; in the series with HCC1937, 470 nM; with BT-549 [9], 1070 nM. Further, the LC50 (concentration killing 50% of cells) with MDA-MB-231 was 2500 nM; in the series on MDA-MB-453 it was 740 nM. In the series with MCF-10A, the LC50 was above 50000 nM. The Ratio in series [2] is listed as 5. 1.4 µM produced 100% inhibition in the series with HeLa [13]. For the same molecule, the outcome in the series with HeLa [14] was inactive. The inhibition result in the series listed under Sus scrofa [8] is “inactive”. Also, in series [15], the RatioLC50 is 2. For the same molecule, in the series with HeLa [10], the GI50 is 520 nM. Besides, in the series with HeLa [10], the TGI was 740 nM.
